Results as given in ChEMBL document CHEMBL2440016, “Targeting the human parasite Leishmania donovani: discovery of a new promising anti-infectious pharmacophore in 3-nitroimidazo[1,2-a]pyridine series” (Bioorg Med Chem, 2013).
pIC50: −log10 of the molar value. Each block holds one molecule with its values, some of them ahead of it.

What was measured:
[1] = Cytotoxicity against mouse J774.1 cells after 72 hrs by MTT assay; type: cell-based; settings: for CC50: j774.1, 72 h; for CC50 at 72 h: J774.1 cells
In short: (§1)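 Cells plated in RPMI with 10% FCS, L-glutamine and penicillin/streptomycin, 24 h at 37 °C, 6% CO2. Compound dilutions then added for 72 h. MTT 0.5 mg/mL in PBS for 2 h, formazan dissolved in DMSO, A570 with 630 nm reference. Viability taken as % of untreated control. Doxorubicin served as positive control. CC50 from the dose-response curve.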

HepG2 = assay: (§2) Cytotoxicity against human HepG2 cells after 72 hrs by MTT assay; type: cell-based; settings: hepg2, 72 h; in short: as §1
Leishmania donovani [2] = assay: Antimicrobial activity against Leishmania donovani MHOM/IN/00/DEVI promastigotes after 72 hrs by MTT assay; type: functional, organism-based; settings: for pIC50: Leishmania donovani, MHOM/IN/00/DEVI, 72 h, read-out: IC50
In short: (§3)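 Log-phase promastigotes in Schneider's medium with 20% FCS, 2 mM L-glutamine and penicillin/streptomycin, at 10⁶ parasites/mL. Compound dilutions run in duplicate, final DMSO <0.5%, 72 h at 27 °C. MTT 0.5 mg/mL for 6 h at 27 °C, formazan dissolved in DMSO, A570.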

[3] = as §2; type: cell-based; settings: HepG2 cells; in short: as §1
[4] = Selectivity index, ratio of CC50 for mouse J774.1 cells to IC50 for Leishmania donovani MHOM/IN/00/DEVI; type: functional
[5] = Selectivity ratio of IC50 for Plasmodium falciparum K1 to IC50 for Leishmania infantum MCAN/ES/98/LLM-877 promastigotes; type: functional
[6] = Selectivity ratio of IC50 for Plasmodium falciparum K1 to IC50 for Leishmania donovani MHOM/IN/00/DEVI promastigotes; type: functional
Plasmodium falciparum = assay: Antiplasmodial activity against Plasmodium falciparum K1 infected in human erythrocytes after 72 hrs by SYBR Green I fluorescence assay; type: functional, organism-based; settings: K1, 72 h
In short: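 K1 strain, resistant to chloroquine, pyrimethamine and proguanil, grown in A+ human erythrocytes with RPMI 1640, HEPES, NaHCO3 and 10% A+ serum. Rings synchronized with 5% sorbitol. Compounds tested at 2% hematocrit and 1% parasitaemia, 72 h at 37 °C in 5% O2, 5% CO2, in triplicate. DNA read by SYBR Green I lysis, 15 min, ex 497/em 520 nm. IC50 from three independent experiments.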

[7] = Selectivity ratio of IC50 for Plasmodium falciparum K1 to IC50 for Leishmania donovani MHOM/IN/00/DEVI amastigotes; type: functional
Leishmania infantum = assay: Antimicrobial activity against Leishmania infantum MCAN/ES/98/LLM-877 promastigotes after 72 hrs by MTT assay; type: functional, organism-based; settings: MCAN/ES/98/LLM-877, 72 h; in short: as §3
Leishmania donovani [8] = assay: Antimicrobial activity against Leishmania donovani MHOM/IN/00/DEVI amastigotes infected in mouse J774.1 cells after 120 hrs by microscopic analysis; type: functional, organism-based; settings: J774.1, 120 h
In short: (§4)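 J774A.1 macrophages seeded at 5x10⁴ cells/mL, 24 h at 37 °C, 6% CO2. L. donovani promastigotes acidified 24 h at 27 °C in Schneider 20% FCS pH 5.4, then used to infect at 10:1 for 24 h. Compounds added in duplicate, final DMSO <0.5%, 120 h at 37 °C. Cells methanol-fixed and Giemsa-stained, ≥200 cells counted for % infected. IC50 by non-linear regression, mean of three independent experiments.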

[9] = Selectivity index, ratio of CC50 for human HepG2 cells to IC50 for Leishmania donovani MHOM/IN/00/DEVI; type: functional
In short: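 SI = HepG2 CC50 / L. donovani IC50.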

Leishmania donovani [10] = assay: Antimicrobial activity against Leishmania donovani amastigotes; type: functional, organism-based; in short: as §4
Leishmania donovani [11] = assay: Antimicrobial activity against Leishmania donovani promastigotes; type: functional, organism-based; in short: as §3

SMILES: O=[N+]([O-])c1c(CS(=O)(=O)c2ccccc2)nc2ccc(-c3ccc4ccccc4c3)cn12
CC50 [1]: ND(Insoluble)
CC50 (HepG2): ND(Insoluble)
IC50 (Leishmania donovani [2]): ND(Insoluble)

SMILES: O=[N+]([O-])c1c(CS(=O)(=O)c2ccccc2)nc2ccc(-c3cccc(C(F)(F)F)c3)cn12
CC50 [1]: ND(Insoluble)
CC50 (HepG2): ND(Insoluble)
IC50 (Leishmania donovani [2]): ND(Insoluble)

SMILES: O=C1C(O)=C([C@H]2CC[C@H](c3ccc(Cl)cc3)CC2)C(=O)c2ccccc21 [ATOVAQUONE]
pIC50 (Plasmodium falciparum): 8.82

SMILES: C[C@@H]1[C@H](O)[C@@H](C)/C=C/C=C/C=C/C=C/C=C/C=C/C=C/[C@H](O[C@@H]2O[C@H](C)[C@@H](O)[C@H](N)[C@@H]2O)C[C@@H]2O[C@](O)(C[C@@H](O)C[C@@H](O)[C@H](O)CC[C@@H](O)C[C@@H](O)CC(=O)O[C@H]1C)C[C@H](O)[C@H]2C(=O)O [AMPHOTERICIN B]
CC50 at 72 h [1]: 3.1 µM
pIC50 (Leishmania infantum): 7.40
pIC50 (Leishmania donovani [8]): 7.15

SMILES: COc1ccc(-c2ccc3nc(CS(=O)(=O)c4ccccc4)c([N+](=O)[O-])n3c2)cc1
CC50 [1]: ND(Insoluble)
CC50 (HepG2): ND(Insoluble)
IC50 (Leishmania donovani [2]): ND(Insoluble)

SMILES: CCCCCCCCCCCCCCCCOP(=O)([O-])OCC[N+](C)(C)C [MILTEFOSINE]
CC50 at 72 h [1]: 94.6 µM
pIC50 (Leishmania donovani [8]): 5.17

SMILES: N=C(N)c1ccc(OCCCCCOc2ccc(C(=N)N)cc2)cc1 [PENTAMIDINE]
CC50 at 72 h [1]: 1 µM
Ratio CC50/IC50 [4]: 0.1
pIC50 (Leishmania donovani [8]): < 4.70
Ratio CC50/IC50 [9]: 0.4

Now from value to molecule, other results behind:

pIC50 (Plasmodium falciparum): 4.80
pIC50 (Leishmania donovani [8]): 5.26
SMILES: O=[N+]([O-])c1c(CS(=O)(=O)c2ccccc2)nc2c(Br)cc(Br)cn12
CC50 at 72 h [1]: > 25 µM
CC50 at 72 h [3]: > 31 µM
Ratio CC50/IC50 [4]: >13.4
pIC50 (Leishmania donovani [2]): 5.74
Ratio IC50 [5]: 4.8
Ratio IC50 [6]: 8.9
Ratio IC50 [7]: 3
pIC50 (Leishmania infantum): 5.48
Ratio CC50/IC50 [9]: >17.2

pIC50 (Leishmania donovani [10]): 5.55
pIC50 (Leishmania donovani [11]): 5.25
SMILES: CSc1ccc(OCc2ncc([N+](=O)[O-])n2C)cc1 [FEXINIDAZOLE]

pIC50 (Plasmodium falciparum): 4.39
pIC50 (Leishmania donovani [8]): < 4.60
SMILES: O=[N+]([O-])c1c(CS(=O)(=O)c2ccccc2)nc2ccc(Br)cn12
CC50 at 72 h [1]: 34.3 µM
CC50 at 72 h [3]: > 100 µM
Ratio CC50/IC50 [4]: 2.5
pIC50 (Leishmania donovani [2]): 4.85
pIC50 (Leishmania infantum): < 4.60
Ratio CC50/IC50 [9]: >7.1

pIC50 (Leishmania donovani [10]): 6.15
SMILES: COc1ccc(Sc2c([N+](=O)[O-])cc(C#N)cc2[N+](=O)[O-])cc1
